In ChEMBL document CHEMBL4196138, “Antiproliferative Carvotacetones from Sphaeranthus africanus” (J Nat Prod, 2018):
pIC50: −log10 of the molar value.

What was measured:
HCT-116 = test: Cytotoxicity against human HCT116 cells after 72 hrs by XTT assay; type: functional, cell-based; settings: HCT-116, 72 h
Procedure, shortened: (§1)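 HCT-116 and U-251 cells grown in high-glucose DMEM with 4 mM L-glutamine, 10% FBS, and 1% penicillin/streptomycin at 37 °C in 5% CO2. 5000 cells/well were attached overnight, then treated 72 h (final DMSO 0.5%; vinblastine 0.01 μM as positive control). XTT was measured photometrically 1.5 h after addition. IC50 by four-parameter logistic fit; mean ± SEM of six independent experiments.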

MDA-MB-231 = test: Cytotoxicity against human MDA-MB-231 cells after 72 hrs by XTT assay; type: functional, cell-based; settings: MDA-MB-231, 72 h
Procedure, shortened: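 MDA-MB-231 breast cancer cells kept in RPMI 1640 with 2 mM L-glutamine, 10% FBS, and penicillin/streptomycin at 37 °C in 5% CO2. 5000 cells/well were grown overnight, then exposed 72 h to compounds (final DMSO 0.5%, vehicle control; vinblastine 0.01 μM as positive control). Photometric XTT readout after 1.5 h. Four-parameter logistic IC50; six independent experiments, mean ± SEM.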

HEK293 = test: Cytotoxicity against HEK293 cells after 72 hrs by XTT assay; type: cell-based; settings: Homo sapiens, HEK293, 72 h
Procedure, shortened: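 HEK-293 cells in DMEM:Ham's F12 (1:1) with 2 mM L-glutamine, 10% FBS, and 1% penicillin/streptomycin at 37 °C in 5% CO2. 10 000 cells/well were treated 72 h with compounds from DMSO stocks (final DMSO 0.5%; vehicle controls). XTT plus electron coupling reagent was added and read photometrically. IC50 from a four-parameter logistic fit; mean ± SEM of six independent experiments.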

U-251 = test: Cytotoxicity against human U251 cells after 72 hrs by XTT assay; type: functional, cell-based; settings: U-251, 72 h; procedure, shortened: as §1
CCRF-CEM = test: Cytotoxicity against human CCRF-CEM cells after 72 hrs by XTT assay; type: functional, cell-based
Procedure, shortened: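 CCRF-CEM leukemia cells in RPMI 1640 with 2 mM L-glutamine, 10% FBS, and penicillin/streptomycin at 37 °C in 5% CO2. 10 000 cells/well were exposed 72 h to a concentration series (final DMSO 0.5%, vehicle control; vinblastine 0.01 μM as positive control). XTT was read photometrically after 4 h. Four-parameter logistic IC50; mean ± SEM, n = 6 independent experiments.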

| SMILES | pIC50 (HCT-116) | pIC50 (MDA-MB-231) | pIC50 (HEK293) | pIC50 (U-251) | pIC50 (CCRF-CEM) |
| --- | --- | --- | --- | --- | --- |
| C/C=C(/C)C(=O)O[C@@H]1C(=O)C(CO)=C[C@@H](OC(=O)/C(C)=C/C)[C@H]1C(C)C | 5.60 | 5.70 | 5.52 | 5.68 | 5.89 |
| C/C=C(/C)C(=O)O[C@@H]1C=C(CO)C(=O)[C@@H](O)[C@@H]1C(C)C | 5.02 | 5.19 | 5.26 | 5.37 | 5.82 |
| C/C=C(/C)C(=O)O[C@@H]1C(=O)C(CO)=C[C@@H](OC(=O)/C(C)=C\C)[C@H]1C(C)C | 5.41 | 5.74 | 5.60 | 5.52 | 6.10 |
| C/C=C(/C)C(=O)O[C@@H]1C=C(CO)C(=O)[C@@H](OC(=O)[C@](C)(O)[C@@H](C)Cl)[C@@H]1C(C)C | 5.54 | 5.82 | 5.55 | 5.68 | 6.22 |
| C/C=C(/C)C(=O)O[C@@H]1C=C(CO)C(=O)[C@@H](OC(=O)[C@]2(C)O[C@@H]2C)[C@@H]1C(C)C | 5.59 | 5.70 | 5.52 | 5.54 | 5.92 |
| CC[C@]1(O)C[C@@H]2CN(CCc3c([nH]c4ccccc34)[C@@](C(=O)OC)(c3cc4c(cc3OC)N(C)[C@H]3[C@@](O)(C(=O)OC)[C@H](OC(C)=O)[C@]5(CC)C=CCN6CC[C@]43[C@@H]65)C2)C1 [VINBLASTINE] | 8.06 | – | 7.57 | – | – |
